How the values were obtained:
[1] = Inhibition of melanogenesis in mouse B16-4A5 cells at 30 uM after 72 hrs by spectrophotometry relative to control; type: functional; settings: B16-4A5, 72 h
In short: (§1)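 Murine B16 melanoma 4A5 cells seeded at 2.0 × 10^4 cells/well in 24-well plates and cultured 24 h, then given test compound (DMSO, final 0.1%) plus 1 mM theophylline for 72 h. Cells trypsinized, washed and lysed in 1 M NaOH at 80 °C for 30 min; lysate absorbance read at 405 nm. Inhibition is corrected for cell viability, mean ± SEM (n = 4); IC50 determined graphically.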

[2] = Inhibition of melanogenesis in mouse B16-4A5 cells at 3 uM after 72 hrs by spectrophotometry relative to control; type: functional; settings: B16-4A5, 72 h; in short: as §1
[3] = Inhibition of melanogenesis in mouse B16-4A5 cells at 1 uM after 72 hrs by spectrophotometry relative to control; type: functional; settings: B16-4A5, 72 h; in short: as §1
[4] = Inhibition of melanogenesis in mouse B16-4A5 cells at 100 uM after 72 hrs by spectrophotometry relative to control; type: functional; settings: B16-4A5, 72 h; in short: as §1
[5] = Inhibition of melanogenesis in mouse B16-4A5 cells at 10 uM after 72 hrs by spectrophotometry relative to control; type: functional; settings: B16-4A5, 72 h; in short: as §1
[6] = Cytotoxicity against mouse B16-4A5 cells assessed as viable cells at 30 uM after 72 hrs by WST-8 assay; type: cell-based; settings: read-out: Activity
In short: (§2)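 B16 melanoma 4A5 cells (DMEM, 4.5 g/L glucose, 10% FBS, 37 °C, 5% CO2) seeded at 5.0 × 10^4 cells/well in 96-well plates, grown 24 h, then exposed to test compound (DMSO, final 0.1%) for 70 h. After a PBS wash, cells were given DMEM plus WST-8 for 2 h more. Formazan read at 450 nm (reference 655 nm).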

[7] = Inhibition of melanogenesis in mouse B16-4A5 cells after 72 hrs by spectrophotometry relative to control; type: functional, cell-based; in short: as §1
[8] = Cytotoxicity against mouse B16-4A5 cells assessed as viable cells at 10 uM after 72 hrs by WST-8 assay; type: cell-based; settings: read-out: Activity; in short: as §2
[9] = Inhibition of melanogenesis in mouse B16-4A5 cells at 1000 uM after 72 hrs by spectrophotometry relative to control; type: functional; settings: B16-4A5, 72 h
In short: (§3)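 B16 melanoma 4A5 cells were grown in DMEM (4.5 g/L glucose) with 10% FBS and penicillin/streptomycin at 37 °C, 5% CO2, then seeded at 2.0 × 10^4 cells/well. After 24 h, compound (DMSO stock, 0.1% DMSO final) was added with 1 mM theophylline for 72 h. Cells were trypsinized, washed, lysed in 1 M NaOH (80 °C, 30 min) and read at 405 nm. Inhibition was corrected for WST-8 viability; mean ± SEM, n = 4.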

[10] = Inhibition of melanogenesis in mouse B16-4A5 cells at 300 uM after 72 hrs by spectrophotometry relative to control; type: functional; settings: B16-4A5, 72 h; in short: as §3
[11] = Mus musculus, B16-4A5, 72 h, read-out: IC50

SMILES	IC50 [7]	IC50 [7, 11]	inhibition at 30 µM [1]	inhibition at 3 µM [2]	inhibition at 1 µM [3]	inhibition at 100 µM [4]	inhibition at 10 µM [5]	viability at 72 h, 30 µM [6]	viability at 72 h, 10 µM [8]	inhibition at 1000 µM [9]	inhibition at 300 µM [10]
O=C[C@]1(CCO[C@@H]2O[C@H](CO)[C@@H](O)[C@H](O)[C@H]2O)CC[C@H](COC(=O)C(=C/c2ccc(O)cc2)/C(=C\c2ccc(O)c(O)c2)C(=O)OC[C@H]2CC[C@](C=O)(CCO[C@@H]3O[C@H](CO)[C@@H](O)[C@H](O)[C@H]3O)[C@@H](O)C2)C[C@@H]1O	–	–	24.2%	18%	8.1%	29.8%	18.4%	> 95.2%	–	–	–
OC[C@H]1CC[C@](CO)(CCO[C@@H]2O[C@H](CO)[C@@H](O)[C@H](O)[C@H]2O)[C@@H](O)C1	–	–	-2.5%	17.9%	16.1%	-9.4%	15.3%	> 80.3%	–	–	–
O=C(OC[C@H]1CC[C@](CO)(CCO[C@@H]2O[C@H](CO)[C@@H](O)[C@H](O)[C@H]2O)[C@@H](O)C1)C(=C/c1ccc(O)cc1)/C(=C\c1ccc(O)c(O)c1)C(=O)OC[C@H]1CC[C@](CO)(CCO[C@@H]2O[C@H](CO)[C@@H](O)[C@H](O)[C@H]2O)[C@@H](O)C1	> 100 µM	–	32.3%	27.2%	22.3%	25.3%	27.3%	> 80.3%	–	–	–
COC(=O)C(=C/c1ccc(OC)cc1)/C(=C\c1ccc(OC)c(OC)c1)C(=O)OC	–	–	35.9%	48.4%	49%	11.5%	43.6%	> 74.5%	–	–	–
CO[C@@H]1C[C@]2(CC[C@H](COC(=O)/C=C/c3ccc(O)c(O)c3)C[C@@H]2O)[C@@H](OC)O1	3.6 µM	–	62.8%	42.8%	34.7%	66.8%	65.2%	> 95.2%	–	–	–
O=C[C@]1(/C=C\O[C@@H]2O[C@H](CO)[C@@H](O)[C@H](O)[C@H]2O)CC[C@H](COC(=O)/C=C/c2ccc(O)c(O)c2)C[C@@H]1O	> 100 µM	–	11.4%	-8.5%	-3.8%	12.2%	9.3%	> 95.2%	–	–	–
O=C[C@]1(/C=C\O[C@@H]2O[C@H](CO)[C@@H](O)[C@H](O)[C@H]2O)CC[C@H](COC(=O)C(=C/c2ccc(O)cc2)/C(=C\c2ccc(O)c(O)c2)C(=O)OC[C@H]2CC[C@](C=O)(/C=C\O[C@@H]3O[C@H](CO)[C@@H](O)[C@H](O)[C@H]3O)[C@@H](O)C2)C[C@@H]1O	> 100 µM	–	34.8%	30.2%	28.6%	16.7%	31.8%	> 95.2%	–	–	–
CO[C@H]1C[C@]2(CC[C@H](COC(=O)/C=C/c3ccc(O)c(O)c3)C[C@@H]2O)[C@H](OC)O1	19.3 µM	–	60%	16.9%	13.5%	81.2%	36.4%	> 80.3%	–	–	–
O=C[C@]1(/C=C\O[C@@H]2O[C@H](CO)[C@@H](O)[C@H](O)[C@H]2O)CC[C@H](COC(=O)C2=Cc3ccc(O)c(O)c3[C@@H](c3ccc(O)cc3)[C@@H]2C(=O)OC[C@H]2CC[C@](C=O)(/C=C\O[C@@H]3O[C@H](CO)[C@@H](O)[C@H](O)[C@H]3O)[C@@H](O)C2)C[C@@H]1O	> 100 µM	–	8.4%	14.9%	12.8%	-27.9%	9.4%	> 80.3%	–	–	–
O=C[C@]1(/C=C\O[C@@H]2O[C@H](CO)[C@@H](O)[C@H](O)[C@H]2O)CC[C@H](COC(=O)C2=Cc3cc(O)c(O)cc3[C@@H](c3ccc(O)cc3)[C@@H]2C(=O)OC[C@H]2CC[C@](C=O)(/C=C\O[C@@H]3O[C@H](CO)[C@@H](O)[C@H](O)[C@H]3O)[C@@H](O)C2)C[C@@H]1O	> 100 µM	–	2.9%	8.7%	9.2%	8.7%	3.6%	> 80.3%	–	–	–
O=C(OC[C@H]1CC[C@](CO)(CCO)[C@@H](O)C1)C(=C/c1ccc(O)cc1)/C(=C\c1ccc(O)c(O)c1)C(=O)OC[C@H]1CC[C@](CO)(CCO)[C@@H](O)C1	–	5 µM	49.8%	45%	36.1%	44.2%	59%	> 95.2%	–	–	–
OCC[C@@]1(CO)CC[C@H](CO)C[C@@H]1O	–	2 µM	51.6%	55.1%	45%	25.6%	55.9%	> 95.2%	–	–	–
OC[C@H]1O[C@@H](Oc2ccc(O)cc2)[C@H](O)[C@@H](O)[C@@H]1O [ARBUTIN]	–	174 µM	20.4%	–	–	38.1%	10.6%	–	–	83.7%	61.5%
COc1ccc(/C=C(C(=O)OC[C@H]2CC[C@](CO)(CCO)[C@@H](O)C2)\C(=C/c2ccc(OC)c(OC)c2)C(=O)OC[C@H]2CC[C@](CO)(CCO)[C@@H](O)C2)cc1	–	–	-19.9%	24.1%	34.4%	-15.7%	8.1%	68.8%	82%	–	–

Further lines, with some results ahead:

IC50 [7]	IC50 [7, 11]	SMILES	inhibition at 30 µM [1]	inhibition at 3 µM [2]	inhibition at 1 µM [3]	inhibition at 100 µM [4]	inhibition at 10 µM [5]	viability at 72 h, 30 µM [6]	viability at 72 h, 10 µM [8]	inhibition at 1000 µM [9]	inhibition at 300 µM [10]
57.5 µM	–	CC(C)[C@H]1CC[C@]2(C)[C@@H](O)CCC(C=O)=C[C@@H]12	37.7%	9.2%	-4.4%	58.8%	14.7%	> 80.3%	–	–	–
8.4 µM	–	C=C1CC[C@@H](O)[C@]2(C)CC[C@@H](C(C)C)[C@H](O)[C@@H]12	54.7%	39.7%	42.3%	59.2%	53.8%	> 74.5%	–	–	–
26.2 µM	–	CC(C)[C@@H]1CC[C@@](C)(O)[C@H]2CCC(C=O)=C[C@@H]12	50.8%	29.9%	19.2%	66.3%	35.8%	> 80.3%	–	–	–
> 100 µM	–	CC(C)[C@@H]1CC[C@@]2(C)[C@H](O)CCC(C=O)=C[C@@H]12 [APHANAMOL II]	28.3%	34.3%	37.6%	42.1%	32.9%	> 74.5%	–	–	–
5.1 µM	–	CC(C)[C@@H]1CC[C@@](C)(O)[C@@H]2CCC(C=O)=C[C@H]21	65.9%	45.5%	25%	48.8%	64%	> 80.3%	–	–	–
17.3 µM	–	C=C1/C=C/[C@H](C(C)C)CCC(=C)[C@H](O)CC1	61.2%	30.5%	28.9%	62.2%	40.6%	> 95.2%	–	–	–
2.5 µM	–	CC(C)[C@H]1CC[C@]2(C)C(=O)CCC(C=O)=C[C@@H]12	68.5%	50.3%	45.5%	80.6%	57.6%	> 95.2%	–	–	–
–	3 µM	CC1(C)C[C@H](OC(=O)c2ccccc2)[C@@]23CC[C@@H](O)[C@@](C)(CC[C@H]12)C3	–	40.2%	45.3%	–	66.7%	7.9%	75.9%	–	–

Source: ChEMBL document CHEMBL3259598, “Lignan dicarboxylates and terpenoids from the flower buds of Cananga odorata and their inhibitory effects on melanogenesis” (J Nat Prod, 2014)
